Data: PMC12064631 (Clinical Pharmacokinetics, 2025)
Several values for one entry are separate records, joined by “and”; a condition that tells them apart may be missing. Equal entries are not always repeated. Where two headings read alike, the source gives them in different places.

What was measured:
DPP-4 [1] = settings: 168 h post single dose of 25 mg, healthy Japanese subjects; cited from earlier work
[2] = large clinical trials, rare; cited from earlier work
[3] = single dose of 100 mg, healthy subjects, cited from earlier work
DPP‐2 = settings: cited from earlier work
diet-induced obese mice = settings: DBPR108 in combination with metformin; cited from earlier work
DPP‐4 = settings: cited from earlier work
[4] = assay type: in vivo, human (Chinese patients with type 2 diabetes); settings: for AUC(0-inf) / AUC(0-t) / AUC / Tmax / Vd/F / half-life / k el / Cmax: human, plasma; for AUC(0-inf) / AUC(0-t) / AUC / Tmax / Vd/F / half-life / k el: oral; for AUC(0-inf): AUCinf; for AUC(0-inf) / AUC(0-t) / AUC / Vd/F / half-life / k el / %AUC_ex,ss / CLss/F / Cmin,ss / %AUC_ex / CL/F: mean (SD); for AUC(0-t): AUClast; for AUC: AUCtau; for Tmax: median (range); for Vd/F: Vz/F; for k el: λz; for Cmax: po
How it was run: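 Fasting oral tablets of 50, 100 or 200 mg were given once daily on days 1 and 3–9 (eight doses). Plasma was spun at 1700 ± 50 g, 4 °C, 10 min, acidified with 50% acetic acid (1:100) and stored ≤ –60 °C. Analysis was by validated LC-MS/MS (1.00–2000 ng/mL; LLOQ 1.00 ng/mL). Individual parameters and accumulation ratio came from noncompartmental analysis using actual sampling times.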

active GLP-1 = test: Plasma active GLP-1 level after single and multiple doses of DBPR108; assay type: in vivo, human (Chinese patients with type 2 diabetes); settings: for Emax,GLP-1 (active GLP-1): mean (SD)
How it was run: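 Patients with type 2 diabetes, 10 per group, received oral tablets of 50, 100 or 200 mg fasting, once daily on days 1 and 3–9. Plasma was spun at 1300 ± 50 g, 2–8 °C, 10 min and stored ≤ –60 °C. Active GLP-1 was measured by MSD V-PLEX kit (LLOQ 0.182 pM). Emax and time to Emax were taken per group, and correlation with exposure was checked.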

DPP-4 [5] = biological target: T1, DPP-4 (Homo sapiens, UniProt P27487); test: Inhibition of plasma DPP-4 activity after single and multiple doses of DBPR108; assay type: in vivo, human (Chinese patients with type 2 diabetes)
How it was run: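 Chinese adults with type 2 diabetes (HbA1c 7.0–9.5%, BMI 19–35 kg/m2), 10 per group. Oral tablets of 50, 100 or 200 mg were given fasting, once daily on days 1 and 3–9. Plasma was spun at 1300 ± 50 g, 2–8 °C, 10 min and stored ≤ –60 °C. DPP-4 activity was read on a microplate reader (LLOQ 21.23 μU/mL), with % inhibition taken from baseline.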

DPP‐8 = settings: cited from earlier work
[6] = tested on: DPP-4 activity in the plasma; settings: plasma of humans, rodents, dogs, and monkeys, range over species; cited from earlier work
DPP-4 [7] = biological target: T1, DPP-4; test: PK-PD relationship between DPP-4 inhibition and DBPR108 exposure; assay type: in vivo, human (Chinese patients with type 2 diabetes)
How it was run: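 Each patient's plasma drug level (LC-MS/MS) was paired with plasma DPP-4 % inhibition, after one dose and after repeated once-daily oral dosing at 50–200 mg. Linear correlation with exposure was assessed, and inhibition versus concentration was fitted with an Emax model giving Emax and EC50. Only patients with evaluable PK and PD data were included.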

Safety assessment = assay type: in vivo, human (Chinese patients with type 2 diabetes)
How it was run: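 Treatment-emergent adverse events were recorded as a secondary outcome in all patients dosed at least once. Dosing was oral tablets of 50, 100 or 200 mg, fasting, once daily on days 1 and 3–9. Patients were grouped by the dose actually received.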

[8] = tested on: fibroblast activation protein; settings: cited from earlier work
DPP‐9 = settings: cited from earlier work
[9] = 50 mg, multiple doses 50 mg once daily
[10] = 100 mg, multiple doses 100 mg once daily
[11] = 200 mg, multiple doses 200 mg once daily
[12] = multiple doses 50 mg once daily
[13] = multiple doses 100 mg once daily
[14] = multiple doses 200 mg once daily
[15] = multiple doses, range over 50-200 mg groups
[16] = single dose and multiple doses, 50 mg to 200 mg, linear regression

T1 sequence (P27487 39-766): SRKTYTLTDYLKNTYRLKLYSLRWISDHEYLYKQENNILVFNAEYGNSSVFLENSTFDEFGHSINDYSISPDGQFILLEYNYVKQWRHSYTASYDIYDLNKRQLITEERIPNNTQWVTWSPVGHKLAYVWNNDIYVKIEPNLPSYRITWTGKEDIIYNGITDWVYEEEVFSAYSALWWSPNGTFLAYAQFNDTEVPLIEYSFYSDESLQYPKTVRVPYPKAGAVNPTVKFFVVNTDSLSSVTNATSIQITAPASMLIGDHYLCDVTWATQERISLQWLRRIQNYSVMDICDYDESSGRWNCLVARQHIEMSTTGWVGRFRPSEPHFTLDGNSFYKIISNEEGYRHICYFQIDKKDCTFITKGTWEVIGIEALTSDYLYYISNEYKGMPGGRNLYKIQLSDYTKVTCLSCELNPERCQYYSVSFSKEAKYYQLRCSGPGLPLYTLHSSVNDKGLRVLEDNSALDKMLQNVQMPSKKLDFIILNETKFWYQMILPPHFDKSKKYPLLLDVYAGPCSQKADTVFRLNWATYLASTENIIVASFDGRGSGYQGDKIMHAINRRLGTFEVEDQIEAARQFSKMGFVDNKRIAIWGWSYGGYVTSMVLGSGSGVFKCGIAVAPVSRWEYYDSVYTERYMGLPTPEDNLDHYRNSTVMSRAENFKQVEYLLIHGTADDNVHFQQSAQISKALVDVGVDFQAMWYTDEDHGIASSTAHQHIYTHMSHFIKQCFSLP

CS(=O)(=O)n1cc2c(n1)CN([C@H]1CO[C@H](c3cc(F)ccc3F)[C@@H](N)C1)C2 [omarigliptin]
Emax,DPP-4 (DPP-4 [1]): 86.0%

N[C@@H](CC(=O)N1CCn2c(nnc2C(F)(F)F)C1)Cc1cc(F)c(F)cc1F [sitagliptin]
Risk of pancreatitis [2]: increased risks of pancreatitis were observed

Cn1c(=O)cc(N2CCC[C@@H](N)C2)n(Cc2ccccc2C#N)c1=O [alogliptin]
Risk of pancreatitis [2]: increased risks of pancreatitis were observed

CC(C)(CC(=O)N1CCCC1)NCC(=O)N1C[C@@H](F)C[C@H]1C#N [DBPR108, (2S,4S)-1-[2-(1,1-dimethyl-3-oxo-3-pyrrolidin-1-yl-propylamino)acetyl]-4-fluoro-pyrrolidine-2-carbonitrile]
Cmax ([3]; mean (SD)): 218.8 (101.8) ng/mL | t½ ([3]; mean (SD)): 8.2 (8.6) h | Tmax ([3]; median (range)): 4.48 (range 1–6) h | IC50 (DPP‐2): > 50 nM | Glucose tolerability (diet-induced obese mice): improved glucose tolerability | IC50 (DPP‐4): 15 nM | Dose proportionality of exposure (power model) ([4]; 50 mg to 200 mg, single dose and multiple doses): increased dose proportionally | Steady state achieved on ([4]; dosing on days 1 and 3-9): 7 days | AUC(0-inf) ([4]; 50 mg, single dose 50 mg): 792 ng·h/mL | AUC(0-t) ([4]; 50 mg, single dose 50 mg): 780 ng·h/mL | AUC ([4]; 50 mg, single dose 50 mg): 770 ng·h/mL | Tmax ([4]; 50 mg, single dose 50 mg): 1.5 h | Vd/F [4, 9]: 806 L | Vd/F ([4]; 50 mg, single dose 50 mg): 479 L | half-life ([4]; 50 mg, t½, single dose 50 mg): 5 h | half-life ([4]; 50 mg, t½,ss, multiple doses 50 mg once daily): 8 h | k el [4, 9]: 3.56e-05 s⁻¹ | k el ([4]; 50 mg, single dose 50 mg): 5e-05 s⁻¹ | AUC(0-inf) ([4]; 100 mg, single dose 100 mg): 1530 ng·h/mL | AUC(0-t) ([4]; 100 mg, single dose 100 mg): 1500 ng·h/mL | AUC ([4]; 100 mg, single dose 100 mg): 1450 ng·h/mL | Tmax ([4]; 100 mg, single dose 100 mg): 4.5 h | Vd/F [4, 10]: 896 L | Vd/F ([4]; 100 mg, single dose 100 mg): 1010 L | half-life ([4]; 100 mg, t½, single dose 100 mg): 9.6 h | half-life ([4]; 100 mg, t½,ss, multiple doses 100 mg once daily): 7.4 h | k el [4, 10]: 4.03e-05 s⁻¹ | k el ([4]; 100 mg, single dose 100 mg): 3.61e-05 s⁻¹ | AUC(0-inf) ([4]; 200 mg, single dose 200 mg): 3400 ng·h/mL | AUC(0-t) ([4]; 200 mg, single dose 200 mg): 3280 ng·h/mL | AUC ([4]; 200 mg, single dose 200 mg): 3120 ng·h/mL | Tmax ([4]; 200 mg, single dose 200 mg): 4.5 h | Vd/F [4, 11]: 894 L | Vd/F ([4]; 200 mg, single dose 200 mg): 1070 L | half-life ([4]; 200 mg, t½, single dose 200 mg): 12.3 h | half-life ([4]; 200 mg, t½,ss, multiple doses 200 mg once daily): 10.2 h | k el [4, 11]: 2.69e-05 s⁻¹ | k el ([4]; 200 mg, single dose 200 mg): 2.78e-05 s⁻¹ | Cmax ([4]; 50 mg): 151 ng/mL | Cmax ([4]; 100 mg): 239 ng/mL | Cmax ([4]; 200 mg): 474 ng/mL | %AUC_ex,ss [4, 12]: 4.48 (4.09) % | CLss/F [4, 12]: 76.0 (23.3) L/h | Cmin,ss [4, 12]: 3.2 (1.6) ng/mL | %AUC_ex,ss [4, 13]: 2.33 (3.04) % | CLss/F [4, 13]: 76.4 (22.3) L/h | Cmin,ss [4, 13]: 5.6 (2.9) ng/mL | %AUC_ex,ss [4, 14]: 3.17 (3.44) % | CLss/F [4, 14]: 64.6 (16.7) L/h | Cmin,ss [4, 14]: 18.3 (16.8) ng/mL | Accumulation ratio (Rac) ([4]; multiple doses, range over the 50-, 100-, 200-mg groups): 0.85 to 1.3 and 0.85–1.3 | Steady state reached after ([4]; once-daily dosing, 50-200 mg): four | %AUC_ex ([4]; single dose 50 mg): 1.5 (0.9) % | CL/F ([4]; single dose 50 mg): 66.6 (16.5) L/h | %AUC_ex ([4]; single dose 100 mg): 2.3 (1.4) % | CL/F ([4]; single dose 100 mg): 72.9 (26.2) L/h | %AUC_ex ([4]; single dose 200 mg): 3.2 (3.2) % | CL/F ([4]; single dose 200 mg): 63.3 (17.0) L/h | Active GLP-1 levels after administration (active GLP-1; after DBPR108 administration, 50-200 mg): increased | Emax,GLP-1 (active GLP-1) (active GLP-1; [12]): 5.7 (2.2) pM | Emax,GLP-1 (active GLP-1) (active GLP-1; [13]): 6.6 (2.3) pM | Emax,GLP-1 (active GLP-1) (active GLP-1; [14]): 5.8 (3.2) pM | median time to Emax,GLP-1 (active GLP-1; [15]): 6 to 7 h | median time to Emax,GLP-1 (active GLP-1; single dose 50 mg): 8 h | Emax,GLP-1 (active GLP-1) (active GLP-1; single dose 50 mg): 4.5 (1.6) pM | median time to Emax,GLP-1 (active GLP-1; single dose 100 mg): 12 h | Emax,GLP-1 (active GLP-1) (active GLP-1; single dose 100 mg): 4.8 (1.4) pM | median time to Emax,GLP-1 (active GLP-1; single dose 200 mg): 12 h | Emax,GLP-1 (active GLP-1) (active GLP-1; single dose 200 mg): 5.5 (2.1) pM | Correlation between changes in plasma active GLP-1 and DBPR108 exposure (active GLP-1; [16]): no linear correlation was noted | maximum inhibitory efficacy of DPP-4 (DPP-4 [5]; [15]): 62.1 to 89.4% | time to Emax,DPP-4 (DPP-4 [5]; [15]): 3 to 4 h | median time to Emax of DPP-4 (DPP-4 [5]; single dose 50 mg): 2 h | median time to Emax of DPP-4 (DPP-4 [5]; single dose 100 mg): 4 h | median time to Emax of DPP-4 (DPP-4 [5]; single dose 200 mg): 6 h | IC50 (DPP‐8): > 50 nM | IC50 [6]: 4.1 to 20.4 nM | EC50 (DPP-4 [7]; EC50 (Emax model), after a single administration, DPP-4 inhibition versus plasma concentration): 323 nM | Emax,DPP-4 (Emax model) (DPP-4 [7]; after multiple doses, DPP-4 inhibition versus plasma concentration): 106.19% | Emax (DPP-4 [7]; read-out: Emax,DPP-4 (Emax model), after a single administration, DPP-4 inhibition versus plasma concentration): 120% | Emax (DPP-4 [7]; read-out: Emax,DPP-4 (Emax model), after multiple doses, DPP-4 inhibition versus plasma concentration): 106% | Correlation between DPP-4 inhibition and DBPR108 exposure (DPP-4 [7]; [16]): linear correlation was observed | Tolerability (Safety assessment; 50-200 mg once daily, eight doses): well tolerated | Cardiovascular adverse events (Safety assessment; all 30 patients): no cardiovascular adverse events were observed | Severe TEAEs, serious TEAEs, TEAEs leading to treatment interruption or discontinuation (Safety assessment; all 30 patients): No severe TEAEs, serious TEAEs, or TEAEs leading to treatment interruption or discontinuation occurred | TEAE white blood cell count increase, n [%] (Safety assessment; all 30 patients): 1 [3.3%] | Patients with treatment-emergent adverse events (TEAEs) (Safety assessment; all 30 patients, 50-200 mg): 20% | IC50 [8]: > 50 nM | IC50 (DPP‐9): > 50 nM
